# Bioassay records deposited in PubChem BioAssay by several laboratories.
# A selection: hits, their analogues and other compounds. The true share with any hit is near 1.8%.
# SKN-1 block = C. elegans SKN-1 inhibition; C. elegans VP596 Pgst-4::GFP/RFP ratio, acrylamide-induced, 24 h; hit rate 0.49% among 360,000; inhibition, % at 21.8 µM;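 active = interference check ratio from 0.5 to 1.5 plus GFP to RFP signal ratio inhibition reaching or exceeding a fixed threshold, cut at about 30% in these data, passing the limit was not always enough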
# hiPSC survival = increases survival of single human iPS cells; hiPSC single-cell survival, ATPlite luminescence; 100% = ROCK inhibitor wells, 0% = DMSO; survival enhancement, % at 20 µM; hit rate 0.044% among 360,000; AID 602274; in the data active = survival enhancement above about 18%;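 also: cells exposed to compounds for 16 hours before the ATP read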
# MT1-MMP act inh = blocks activation of human MT1-MMP | P50281 | hit rate 0.061% among 360,000 | HT1080 RFP-PRO-GFP cells, GFP/RFP ratio fluorescence, overnight; percent of plate control window, DMSO zero | GFP/RFP ratio change, % at 20 µM;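 active = GFP/RFP ratio change of at least 30% with cell ATP level not reduced by more than half and red fluorescence within 50% of control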
#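 Read-out: GFP/RFP fluorescence ratio; Test system: RFP-PRO-GFP reporter HT1080 cells; Compound dosing: single-point 20 µM compound, 1% DMSO; Times: overnight compound exposure at 37 °C.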
# DAGLB inhibitor = diacylglycerol lipase beta (human) inhibition; hit rate 0.059% among 340,000; Q8NCG7; HEK293T DAGLB membrane lysate, EnzChek fluorogenic substrate; inhibition, % at 5.17 µM; in the data active = inhibition above about 34%;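 also: 0% = enzyme with vehicle and 100% = wells lacking enzyme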
# Target sequence (Q8NCG7 whole entry, looked up): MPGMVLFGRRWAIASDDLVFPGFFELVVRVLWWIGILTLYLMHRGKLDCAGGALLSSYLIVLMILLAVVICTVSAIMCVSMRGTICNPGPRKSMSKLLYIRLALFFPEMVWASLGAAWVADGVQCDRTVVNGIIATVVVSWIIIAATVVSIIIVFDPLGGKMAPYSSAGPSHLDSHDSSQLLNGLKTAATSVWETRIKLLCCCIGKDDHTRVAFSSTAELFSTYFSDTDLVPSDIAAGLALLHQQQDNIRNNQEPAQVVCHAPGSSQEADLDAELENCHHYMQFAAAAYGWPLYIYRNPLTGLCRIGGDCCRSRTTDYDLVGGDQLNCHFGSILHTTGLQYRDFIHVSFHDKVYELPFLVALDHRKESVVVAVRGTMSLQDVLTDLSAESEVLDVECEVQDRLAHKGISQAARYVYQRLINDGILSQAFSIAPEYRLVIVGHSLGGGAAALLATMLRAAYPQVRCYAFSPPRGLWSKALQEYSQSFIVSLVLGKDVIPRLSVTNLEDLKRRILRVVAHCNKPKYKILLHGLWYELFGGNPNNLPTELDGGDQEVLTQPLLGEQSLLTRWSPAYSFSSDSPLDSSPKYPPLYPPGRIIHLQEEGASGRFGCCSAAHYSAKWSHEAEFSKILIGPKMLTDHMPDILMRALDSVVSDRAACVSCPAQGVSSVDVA
# Cneo AK release = causes C. neoformans cell lysis | AID 651654 | adenylate kinase release luminescence, 4 h; normalised: neutral wells 0, clomiphene wells 100 | hit rate 0.2% among 360,000 | lysis activity, % at 15 µM;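 active = mean lysis activity across replicates of at least 80%, whatever share of replicates individually reach that level; inactive = mean lysis activity below 80%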
#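 Material – log-phase Cryptococcus neoformans yeast cells · Input – 5 × 10^6 yeast cells/mL · Medium – fresh YPD growth medium · Doses – single compound concentration per well · Timing – static 4 h at 37 °C with compound, 1 h detection · Detection – adenylate kinase release luminescence · Read-out – signal increase indicating cell lysis · Control set – Clomiphene as positive lysis control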
# rRNA inh HTS = inhibits bacterial ribosomal RNA function over humanized ribosomes; E. coli WT GFP vs humanized-ribosome RFP mutants, fluorescence, 24 h; hits give low values; DMSO median 0, no signal -100; hit rate 1.6% among 350,000; GFP signal change (wild-type ribosome), % (concentration not given with the values); AID 720706;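 active = significant combined selectivity score with lowered wild-type GFP, culture density cut under 30%, mutant RFP and density less affected; inactive = any of these conditions unmet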
# * = called active by the depositor; x = no result shown.
SMILES,SKN-1 block,hiPSC survival,MT1-MMP act inh,DAGLB inhibitor,Cneo AK release,rRNA inh HTS
O=C(NCc1cccs1)c1csc([C@@H]2O[C@H](CO)[C@H](O)[C@H](O)[C@H]2O)n1,43*,3,0,x,-1,3
COc1ccccc1C(=O)Nc1cccc(NC(C)=O)c1,4,-2,-2,1,-2,x
Cc1ccc(S(=O)(=O)Oc2ccccc2/C=N/Nc2ccc(C(=O)O)cc2)cc1,-4,0,-1,4,0,-33*
C[C@@H]1CN([C@@H](C)CO)C(=O)c2cc(NS(=O)(=O)c3cn(C)cn3)ccc2O[C@@H]1CN(C)Cc1ccc(Cl)c(Cl)c1,x,x,x,x,0,0
COC(=O)c1cc(S(=O)(=O)N(C)C2CCCCC2)oc1C,-3,0,0,x,0,-27*
C[C@@H]1CN([C@H](C)CO)C(=O)c2cccc(NS(=O)(=O)c3ccccc3)c2O[C@H]1CN(C)C(=O)Nc1ccc2c(c1)OCO2,x,x,x,x,3,0
CC(C)[C@H]1C(=O)N[C@H](c2ccccc2)CC=CC[C@@H](C)Oc2ccccc2C(=O)N1C (mixture of isomers),x,x,x,x,x,-3
CCOC(=O)c1cnc2ccc(C(=O)OC)cc2c1NCCN1CCOCC1,6,0,-1,-4,x,-27*
CCOc1ccc(NCC(=O)c2ccc(C)cc2)cc1,-1,0,-2,0,x,-33*
CC1Cc2ccccc2N1C(=S)NC(=O)c1ccco1 (stereo not drawn),2,0,2,1,x,-27*
CC1(C)CC(N2CCOCC2)=CC(=[N+]2CCOCC2)C1,-7,0,-2,-2,3,18
O=C(Nc1ccc(N2CCOCC2)cc1)c1cc2c(s1)CCCC2,0,-3,5,5,x,-26
COC(=O)Cc1c(O)ccn(Cc2ccc(OC)c(OC)c2)c1=O,0,0,1,3,0,16
S=C(Nc1ccc(N2CCOCC2)cc1)Nc1ccc2snnc2c1,4,0,9,4,x,-20*
Cc1cc([N+](=O)[O-])ccc1-c1ccc(/C=N/NC(=O)c2ccc(Br)o2)o1,19,0,0,15,-2,8
COC(=O)c1c(NC(=O)Cc2cccs2)sc2c1CCC(C)C2 (stereo not drawn),3,1,-7,-5,2,x
COc1ccc(NC(=O)N2C[C@@H](O)COC[C@@H]3O[C@@H](CC(=O)N4CCCCC4)CC[C@H]32)cc1,x,x,x,x,-2,0
O=C(CCCN1C(=O)/C(=C\c2ccccc2)SC1=S)Nc1ccc(O)cc1C(=O)O,4,7,4,13,2,-21*
COc1ccc(CSc2nnc(SCc3ccc([N+](=O)[O-])cc3)s2)cc1,-10,0,-4,-8,-1,x
COc1ccc2c(CC(=O)Nc3ccccc3OC)coc2c1,7,2,0,-2,-1,-20
CCCCOC(=O)/C=C/c1c(C)[nH]c(=O)[nH]c1=O,-9,-2,6,-2,x,-34*
C[C@@H]1CN([C@@H](C)CO)C(=O)c2cc(-c3ccncc3)cnc2O[C@H]1CN(C)C(=O)C1CCC1,x,x,x,x,x,1
Cc1ccc(NC(=O)c2ccc(Cl)c(NC(=O)c3cccs3)c2)cc1,9,0,5,-3,0,-37*
Nc1ccc(N(CCO)CCO)cc1,32,0,-13,-2,x,22
C[C@H](CO)N1C[C@H](C)[C@@H](CN(C)Cc2ccc(Oc3ccccc3)cc2)Oc2ccc(NC(=O)Nc3ccc4c(c3)OCO4)cc2C1=O,x,x,x,x,101*,2
SMILES,SKN-1 block,hiPSC survival,MT1-MMP act inh,DAGLB inhibitor,Cneo AK release,rRNA inh HTS
CO[C@H]1CC[C@H]2CCOc3ccc(C#N)cc3C(=O)N(C)C[C@H](OC)[C@@H](C)C(=O)N(C)C[C@H]1O2,x,x,x,x,8,2
CC1Cc2ccccc2N1S(=O)(=O)c1cccc(C(=O)N2CC(=O)Nc3ccccc32)c1 (stereo not drawn),-8,0,0,3,0,-37*
C=CC(=O)N1C/C(=C/c2ccccc2)C(=O)/C(=C\c2ccccc2)C1,8,9,2,-9,x,-44*
Clc1nccc(N2CCN(c3ccccc3Cl)CC2)n1,-11,-1,2,x,1,-25*
COC(=O)c1cn(NC(=O)C2COc3ccccc3O2)c(=O)c2ccccc12 (stereo not drawn),36*,-2,x,2,-1,x
CCC(=O)N(C)C[C@@H]1Oc2cc(C#CC(C)(C)O)ccc2S(=O)(=O)N([C@H](C)CO)C[C@H]1C,x,x,x,x,103*,4
CN1C(=O)c2cc(NS(C)(=O)=O)ccc2OC[C@@H]2O[C@H](CC(=O)O)CC[C@H]21,x,x,x,x,-3,3
N#C[C@@H]1N[C@@H](CO)[C@H]1c1ccc(C#Cc2ccc(F)cc2)cc1,x,x,x,x,0,0
Cc1cccc(CSCC(=O)N2CCN(S(=O)(=O)c3ccccc3C#N)CC2)c1,24,1,1,-2,1,-16*
C[C@H](CO)N1C[C@H](C)[C@@H](CN(C)Cc2ccc(C(F)(F)F)cc2)Oc2ccc(N(C)C)cc2CC1=O,x,x,x,x,3,-4
CCC(O)(CC)C(=O)N/N=C/c1cc(Br)cc(Br)c1O,9,0,x,3,1,-21*
COc1ccc(CNC(=O)Cn2nc(C(F)(F)F)c(Br)c2C)cc1,-12,0,0,-2,1,5
NC(=O)c1ccc(NC(=O)COC(=O)C2CC3C=CC2C3)cc1 (stereo not drawn),2,-4,0,-1,1,2
Nc1ccc(N2CCOCC2)c(S(=O)(=O)Nc2cc(Cl)ccc2Cl)c1,5,1,-2,5,-4,-26*
O=[N+]([O-])c1cccc(NC(=S)N2CCc3ccccc3C2)c1,6,0,2,-2,x,-31*
Cc1ccc(-c2cc(C(=O)N/N=C/c3ccccc3O)n[nH]2)o1,4,0,7,3,-1,-57
C[C@H](CO)N1C[C@H](C)[C@@H](CN(C)Cc2cccc(F)c2)Oc2ncc(C#CCc3ccccc3)cc2C1=O,x,x,x,x,4,-35*
COCCCNC(=O)c1cn(CC(C)C)c(=O)c2c1c1ccccc1n2C,50*,1,2,0,1,x
CSc1cccc(NC(=O)CCNC(=O)c2ccco2)c1,-5,0,-1,-3,x,1
